According to article PMC9049676 (RSC Advances, 2020):

Experiments:
Format in all cases: cell-based, human
T24 = assay: MTT cytotoxicity assay, T24; details: read-out: IC50 T24, cells treated for 24 h
Method in brief: (§1)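 Tumour lines and the normal liver line HL-7702 came from the Shanghai Cell Bank. Cells were cultured in RPMI 1640 or DMEM with 10% FBS and 1% streptomycin at 37 °C, 5% CO2. Cells were exposed to test compounds, and viability was read by MTT reduction to derive IC50. Cisplatin was run as reference control.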

HL-7702 = assay: MTT cytotoxicity assay, normal liver cell line HL-7702; details: read-out: IC50 HL-7702, cells treated for 24 h
Method in brief: as §1

NCI-H460 = assay: MTT cytotoxicity assay, NCI-H460; details: read-out: IC50 NCI-H460, cells treated for 24 h
Method in brief: as §1

Hep-G2 = assay: MTT cytotoxicity assay, Hep-G2; details: read-out: IC50 Hep-G2, cells treated for 24 h
Method in brief: as §1

Structure (SMILES): N.N.[Cl][Pt][Cl] [Cisplatin]
- IC50 (T24): 22.9 ± 0.93 µM
- IC50 (HL-7702): 13.4 ± 1.56 µM
- IC50 (NCI-H460): 11.7 ± 2.26 µM
- IC50 (Hep-G2): 19.6 ± 1.39 µM
